# Assay outcomes deposited in PubChem BioAssay by several laboratories.
# Most compounds without a hit are left out; they make up all but 2.1% or so of the library.
# Hck-Nef inh: inhibitors of Nef-activated human Hck kinase, primary screen, biochemical, Z-Lyte FRET, 384-well, Hck-YEEI. Recombinant Hck-YEEI plus Nef, Z-Lyte FRET kinase assay. inhibition, % at 20 µM. 220,000 compounds, 0.68% hits;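 active = Hck-Nef kinase inhibition above about 50%, limit read from the data; inactive = inhibition below that limit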;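 also: 0% = DMSO with Hck plus Nef and 100% = Hck alone without Nef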
# Runt-CBFb FRET: inhibitors of RUNX1 Runt–CBFb binding, primary screen, biochemical, FRET, Cerulean-Runt, Venus-CBFb, uHTS; Runt-related transcription factor 1 (Homo sapiens) + Core-binding factor subunit beta …; Cerulean-Runt/Venus-CBFb FRET ratio 530/480, 1 h; AID 1496, 2009; 220,000 compounds, 0.46% hits; inhibition, % at 20 µM;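 active = inhibition over about 50% at 20 µM in the single-dose screen, limit read from the data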;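 also: 0% = DMSO wells and 100% = excess unlabeled CBFb competitor control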
# Target sequence (Q01196 whole entry, looked up): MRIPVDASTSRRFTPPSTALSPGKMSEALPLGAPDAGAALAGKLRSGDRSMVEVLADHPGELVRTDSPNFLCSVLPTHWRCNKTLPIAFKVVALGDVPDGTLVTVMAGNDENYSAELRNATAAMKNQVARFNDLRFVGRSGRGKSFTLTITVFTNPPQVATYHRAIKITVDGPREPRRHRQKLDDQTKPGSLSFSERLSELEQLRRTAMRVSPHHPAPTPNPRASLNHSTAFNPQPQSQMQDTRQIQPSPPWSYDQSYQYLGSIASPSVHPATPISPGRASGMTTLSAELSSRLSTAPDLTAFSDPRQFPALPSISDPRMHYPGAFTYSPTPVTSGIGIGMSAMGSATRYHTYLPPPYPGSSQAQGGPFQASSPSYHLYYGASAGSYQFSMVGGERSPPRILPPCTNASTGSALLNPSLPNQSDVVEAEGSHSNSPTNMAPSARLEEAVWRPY
# Target sequence (Q13951 whole entry, looked up): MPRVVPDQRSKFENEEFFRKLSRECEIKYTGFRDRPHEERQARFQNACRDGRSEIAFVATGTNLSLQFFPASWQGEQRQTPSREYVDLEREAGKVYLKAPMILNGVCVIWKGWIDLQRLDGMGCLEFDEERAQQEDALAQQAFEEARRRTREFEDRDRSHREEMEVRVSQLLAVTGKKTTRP
#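 Assay system: Cerulean-tagged RUNX1 Runt domain (FRET donor) fusion protein / Amount: 100 nM each of Venus-CBFb and Cerulean-Runt domain / Medium: Tris buffer pH 7.5 with salts and BSA / Also added: Venus-CBFb 100 nM / Schedule: 1 h complex formation plus 1 h compound treatment, room temperature / Signal: FRET fluorescence / Read-out: loss of energy transfer signal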
# zVAD death inh: inhibitors of zVAD-triggered necroptosis, primary screen, L929 cells. L929 zVAD necroptosis rescue, ATP luminescence, 24 h; with zVAD 60 µM. viability rescue, % at 10 µM. 220,000 compounds, 0.38% hits;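 active = activation, scaled between plate controls, above about 75%, limit read from the data; inactive = activation under that limit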;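 also: 0% = zVAD with DMSO and 100% = DMSO alone without zVAD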
# RanGTP-Imp inh: inhibitors of RanGTP-importin-beta interaction, primary screen, biochemical, FRET, CFP-Ran, YFP-importin-beta, homogeneous | Ran GTPase (GTP-bound) - importin-beta complex | cell-free CFP-Ran/YFP-importin-beta FRET ratio | inhibition, % (concentration not given with the values) | 300,000 compounds, 1.1% hits | AID 2216, 2009;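 active = more than half of the replicate wells show a fall in the fluorescence ratio signal beyond about 16%, limit read from the data, passing the limit was not always enough; inconclusive = exactly half of the replicate wells pass the set limit; inactive = fewer than half of replicates pass the limit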;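 also: 0% = DMSO wells and 100% = Ran loaded with GDP instead of GTP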
# Runt-SMMHC FRET: inhibitors of RUNX1 Runt–CBFb-SMMHC binding, primary screen, biochemical, FRET, Cerulean-Runt, Venus-CBFb-SMMHC, uHTS; Runt-related transcription factor 1 (Homo sapiens) + Core-binding factor subunit beta …; Cerulean-Runt/Venus-CBFb-SMMHC FRET ratio 530/480, 1 h; inhibition, % at 20 µM; 220,000 compounds, 0.74% hits;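 active = mean inhibition across duplicate retests at 20 µM reaching about 50%, limit read from the data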;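 also: 0% = DMSO wells and 100% = wells with excess untagged CBFb-SMMHC; inhibitors lower the FRET ratio by blocking Runt binding to CBFb-SMMHC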
# TNF necrop inh: inhibitors of TNF-alpha triggered necroptosis, primary screen, cell-based, Jurkat FADD-/-, single concentration; Jurkat FADD-/- TNF necroptosis rescue, ATP luminescence, 24 h; 0 = TNF only, 100 = no-TNF cells; 220,000 compounds, 0.068% hits; activation (protection from cell death), % at 10 µM;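 active = activation, meaning protection from cell death, of at least 50% relative to plate controls; inactive = activation below 50%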;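 also: necroptosis triggered by 40 ng/mL TNF-alpha added together with compound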
# Active calls of the source: *; ? = inconclusive; / = no result shown.
SMILES,Hck-Nef inh,Runt-CBFb FRET,zVAD death inh,RanGTP-Imp inh,Runt-SMMHC FRET,TNF necrop inh
O=C/C(=C\Nc1ccc(S(=O)(=O)CCO)cc1)c1nc2cc(Cl)ccc2o1,-7,-4,6,22*,-6,-5
O=C(Nc1cccc([N+](=O)[O-])c1)c1ccccc1,11,0,1,9,-5,2
CC(=O)N1CCc2c(sc(NC(=O)CS(=O)(=O)c3ccc(F)cc3)c2C(N)=O)C1,/,/,/,21*,/,/
Cc1cc(NS(C)(=O)=O)c(=O)n(Cc2c(F)cccc2Cl)c1,/,/,/,-1,/,/
CCOP(=O)(OCC)c1nc(-c2ccc(Cl)cc2Cl)oc1N1CCOCC1,21,-4,0,-4,2,-1
COc1ccc(S(=O)(=O)NNC(=S)NCCc2ccccc2)c(OC)c1,/,/,/,4,/,/
Cc1nnc(SCc2nnc(-c3cccs3)o2)n1C,31,1,1,3,-3,1
COCCCn1c(=NC(=O)c2ccncc2)c(C#N)cc2c(=O)n3cccc(C)c3nc21,14,48,-1,68*,62*,-5
CCN(CC)c1ccc(/C=C(/C#N)C(=O)NCc2ccccc2)o1,3,-26,5,55*,-19,2
CCc1cc(=O)oc2cc(OC(=O)CN3C(=O)NC4(CCCC4)C3=O)ccc12,/,/,/,3,/,/
COc1ccc(/C=C2\OC(=O)c3c(OC)cccc32)cc1OC,6,5,0,39*,-16,-5
COc1ccc([N+](=O)[O-])cc1NC(=O)C(C)Sc1nc(C)c(C)c(C)n1 (stereo unspecified),1,-2,1,?,0,1
O=C(NCCCN1CCOCC1)c1ccc(CSc2ccc(Cl)cc2)cc1,21,0,-1,3,2,1
CCOCCCn1c(=NC(=O)c2cccnc2)c(C(=O)OCC)cc2c(=O)n3ccccc3nc21,32,65*,0,119*,42,-3
CCOC(=O)c1c(NC(=S)Nc2ccc(Cl)cc2)sc2c1CCN(C)C2,10,98*,0,/,164*,2
COc1cc(/C=N/NC(=O)c2cc(C3CC3)[nH]n2)ccc1O,27,3,75,-2,0,8
Cc1cc(C)c2cc(C#N)c(NCCNC(=S)NCCCN3CCOCC3)nc2c1,29,23,3,5,43,3
Cc1ccc2nc(NCc3ccccc3)c(C=NCc3ccccc3)c(=O)n2c1,-10,-6,/,1,0,-7
O=C(NCc1ccc(C(F)(F)F)cc1)C1CC(c2ccc(C(F)(F)F)cc2)=NO1 (stereo unspecified),/,/,/,-1,/,/
CCN1C(=O)c2cccc3c(S(=O)(=O)NCC4CCCO4)ccc1c23 (stereo unspecified),-14,-22,12,18*,81,-10
COc1ccc([N+](=O)[O-])cc1NC(=O)c1ccc(-n2nc(C)cc2C)cc1,18,-4,8,-2,36,2
Cc1ccccc1C(=O)c1c[nH]c(C(=O)NCCc2ccccn2)c1,-2,-2,65,1,-2,-1
COc1ccc(CCNC(=O)c2cc3c(=O)n4cccc(C)c4nc3n(CC3CCCO3)c2=N)cc1 (stereo unspecified),/,/,/,-9,/,/
O=C(c1ccco1)[C@@H]1[C@@H]2C(=O)N(c3ccccc3)C(=O)[C@@H]2C2c3ccccc3C=CN21 (stereo partly specified),0,-23,2,28*,-58,-1
Cc1ccc(N2C(=O)[C@@H]3[C@H](C2=O)C2c4ccccc4C=CN2[C@@H]3C(=O)c2ccco2)cc1 (stereo partly specified),1,-7,0,/,-71,-1
SMILES,Hck-Nef inh,Runt-CBFb FRET,zVAD death inh,RanGTP-Imp inh,Runt-SMMHC FRET,TNF necrop inh
COCCNC(=O)c1c(N)n(CCC2=CCCCC2)c2nc3ccccc3nc12,48,38,1,68*,58*,0
CCOC(=O)C1(CCc2ccccc2)CCN(C(=O)C2CCOCC2)CC1,-1,-3,-1,-3,1,0
O=C(N/N=C\c1ccc(Cl)cc1Cl)c1sccc1-n1cccc1,1,-1,89*,8,1,-3
COC(=O)c1ccc2nc(Nc3nc4c(F)cc(F)cc4s3)sc2c1,22,42,0,71*,69,0
CCc1cccc2c(C(=O)COC(=O)c3ccccc3)c[nH]c12,3,-2,3,2,3,3
CC1CN(S(=O)(=O)c2cccc(C(=O)OCc3cc(=O)oc4cc(O)ccc34)c2)CC(C)O1 (stereo unspecified),3,13,0,-1,36,-4
N=c1c(C(=O)NCc2ccc3c(c2)OCO3)cc2c(=O)n3ccccc3nc2n1Cc1cccnc1,10,95*,-1,63*,144*,-1
Cc1cc(=O)oc2cc(NS(=O)(=O)c3ccc(F)cc3)ccc12,106*,25,0,3,67*,3
Cc1nnsc1C(=O)NNc1c(Cl)cccc1Cl,0,0,-1,-2,5,84*
O=C(Cn1nnc(-c2ccccc2)n1)NCc1ccco1,-1,1,1,6,2,2
Cc1cc(C)cc(OCC(=O)OC/C(O)=C(\C#N)c2nc3ccccc3[nH]2)c1,6,2,13,-3,2,8
O=C(c1cc2cc([N+](=O)[O-])ccc2oc1=O)N1CCN(C2CCCCC2)CC1,-4,4,2,-3,2,1
COc1ccc(OC)c(C2C3CN(C(C)C)CC=C3C(C#N)=C(N)C2(C#N)C#N)c1 (stereo unspecified),38,42,-1,31*,79*,0
COc1ccc(NC(=O)c2ccc(COc3ccccc3OC)o2)cc1OC,1,-1,0,13*,-5,1
CCc1cc2c3c(c(=O)oc2cc1OC(C)C(=O)O)CCCC3 (stereo unspecified),/,/,/,-1,/,/
Cc1ccc(O)c(N=Cc2sc3ccccc3c2Cl)c1,3,5,0,4,-2,1
Cc1oc(S(=O)(=O)N2CCCCC2)cc1NC(=O)Nc1ccc(F)cc1,-31,2,2,-2,-6,1
N#Cc1ccc(C(=O)Nc2cc(C3CC3)nn2-c2ccccc2)cc1,/,/,/,4,/,/
COC(=O)c1c(C#N)c(N)nc2c1CCC2,12,96*,0,66*,62*,4
CC(C)n1c(=N)c(C(=O)NCCc2ccccc2)cc2c(=O)n3ccccc3nc21,138*,11,-1,174*,-21,1
O=C(CCc1ccc(S(=O)(=O)N2CCOCC2)cc1)Nc1nccs1,-2,104*,0,1,147,1
COc1cccc(NC(=O)Nc2c(C)n(C)n(-c3ccccc3)c2=O)c1,-23,2,-1,115*,-3,0
CCSc1nnc(NC(=O)CSc2nccn2-c2cccc(C)c2C)s1,-1,-2,1,-1,3,1
CCOC(=O)c1c(NC(=O)Cc2ccccc2)sc2c1CCN(C)C2,/,/,/,76*,/,/
